Test results: ChEMBL document CHEMBL1629663, “Postantibiotic effects of telavancin against 16 gram-positive organisms” (Antimicrob Agents Chemother, 2009)
≈ marks a conversion by molar mass, not a printed value.

Assays:
Assay type in all cases: functional
[1] = test system: Staphylococcus aureus; assay: Antimicrobial activity against vancomycin-resistant-, methicillin-resistant Staphylococcus aureus 510 assessed as post-antibiotic effect at 10 times MIC pre-exposed for 1 hr by plate counting method
Method in brief: (§1)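 Direct colony suspensions (~5 × 10^6 CFU/ml) were exposed to 10× MIC for 1 h at 35°C with shaking in Mueller-Hinton broth, then diluted 1:1,000 to remove drug. Viable plate counts were taken before exposure, at 0 h, then every 2 h until turbidity reached McFarland 1. PAE = T − C, the time for counts to rise 1 log10 versus the unexposed control. Two separate experiments were run.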

[2] = test system: Staphylococcus aureus; assay: Antimicrobial activity against vancomycin-intermediate-, methicillin-resistant Staphylococcus aureus 1287 assessed as time required to induce sub-MIC effect at 0.4 times MIC […] by plate counting method
Method in brief: (§2)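 SME, viable plate count method: no prior drug exposure. About 5 × 10^6 CFU/ml in Mueller-Hinton broth at 35°C received 0.2, 0.3 or 0.4× MIC, alongside a drug-free tube. Counts were taken at the start, then every 2 h until McFarland no. 1 turbidity, as log10 CFU/ml against time. Two separate experiments, each with a new inoculum.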

[3] = test system: Staphylococcus aureus; assay: Antimicrobial activity against vancomycin-susceptible-, methicillin-resistant Staphylococcus aureus ATCC 33591 assessed as post-antibiotic effect at 10 times MIC pre-exposed to Telavancin for 1 hr by plate counting method; method in brief: as §1
[4] = test system: Staphylococcus aureus; assay: Antimicrobial activity against vancomycin-intermediate-, methicillin-resistant Staphylococcus aureus 1287 assessed as time required to induce sub-MIC effect at 0.2 times MIC […] by plate counting method; method in brief: as §2
[5] = test system: Staphylococcus aureus; assay: Antimicrobial activity against vancomycin-resistant-, methicillin-resistant Staphylococcus aureus 510 assessed as time required to induce sub-MIC effect at 0.4 times MIC exposed for 2 hrs by plate counting method
Method in brief: (§3)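 Sub-MIC effect: cultures not preexposed to drug were diluted and handled as in the PA-SME procedure in Mueller-Hinton broth with final 0.2, 0.3 or 0.4× MIC, plus a drug-free control. Viable plate counts were taken every 2 h until McFarland 1 turbidity. Duration was derived from growth curves. Two experiments were run, each with a new inoculum.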

[6] = test system: Streptococcus agalactiae; assay: Antimicrobial activity against Streptococcus agalactiae HMC 5 assessed as time required to induce post antibiotic sub-MIC effect at 0.2 times MIC pre-exposed to Telavancin for 2 hrs by plate counting method; details: in the assay text read “for 1 hr” for “for 2 hrs”
Method in brief: (§4)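 Mueller-Hinton broth cultures of about 5 × 10^6 CFU/ml were pre-exposed to telavancin at 10× MIC for 1 h at 35°C, then diluted 1:1,000. Telavancin was re-added to final 0.2, 0.3 or 0.4× MIC, alongside a drug-free tube. Viable counts were taken before exposure, after dilution, then every 2 h until McFarland no. 1 turbidity. Duration comes from log10 CFU/ml-versus-time plots; two separate experiments with fresh inocula.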

[7] = test system: Enterococcus faecalis; assay: Antimicrobial activity against Enterococcus faecalis HMC 571 assessed as time required to induce sub-MIC effect at 0.4 times MIC exposed for 2 hrs by plate counting method
Method in brief: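 Unexposed Mueller-Hinton broth cultures (about 5 × 10^6 CFU/ml, 35°C) were handled as in the PA-SME set but without the 10× MIC pre-exposure. They were diluted 1:1,000, then given telavancin at final 0.2, 0.3 or 0.4× MIC, with a drug-free control. Viable counts were taken every 2 h until McFarland no. 1 turbidity. Effect duration comes from log10 CFU/ml-time plots; two separate experiments with new inocula.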

[8] = test system: Staphylococcus aureus; assay: Antimicrobial activity against vancomycin-susceptible-, methicillin-resistant Staphylococcus aureus ATCC 33591 assessed as time required to induce post antibiotic sub-MIC effect at 0.3 times MIC […] by plate counting method
Method in brief: (§5)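 After 1 h preexposure to 10× MIC at 35°C and 1:1,000 dilution, cultures were split, and drug was re-added to final 0.2, 0.3 or 0.4× MIC, with a drug-free tube. Viable counts were taken every 2 h until McFarland 1 turbidity. Duration was derived from log10 CFU/ml versus time curves. Two experiments were run, each with a new inoculum.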

[9] = test system: Streptococcus pyogenes; assay: Antimicrobial activity against Streptococcus pyogenes HMC 414 assessed as time required to induce post antibiotic sub-MIC effect at 0.4 times MIC […] by plate counting method; method in brief: as §4
[10] = test system: Staphylococcus aureus; assay: Antimicrobial activity against vancomycin-susceptible-, methicillin-resistant Staphylococcus aureus 1307 assessed as time required to induce sub-MIC effect at 0.2 times MIC exposed for 2 hrs by plate counting method; method in brief: as §3
[11] = test system: Enterococcus faecium; assay: Antimicrobial activity against Enterococcus faecium HMC 588 by microdilution method
[12] = test system: Staphylococcus aureus; assay: Antimicrobial activity against vancomycin-susceptible-, methicillin-resistant Staphylococcus aureus 1307 assessed as time required to induce sub-MIC effect at 0.3 times MIC exposed for 2 hrs by plate counting method; method in brief: as §3
[13] = test system: Staphylococcus aureus; assay: Antimicrobial activity against vancomycin-susceptible-, methicillin-resistant Staphylococcus aureus ATCC 33591 assessed as time required to induce sub-MIC effect at 0.2 times MIC exposed for 2 hrs by plate counting method; method in brief: as §3
[14] = test system: Streptococcus pyogenes; assay: Antimicrobial activity against Streptococcus pyogenes HMC 414 by microdilution method
[15] = test system: Staphylococcus aureus; assay: Antimicrobial activity against vancomycin-intermediate-, methicillin-resistant Staphylococcus aureus 555 assessed as time required to induce post antibiotic sub-MIC effect at 0.4 times MIC […] by plate counting method
Method in brief: (§6)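 PAE was first induced with 10× MIC for 1 h at 35°C (inoculum about 5 × 10^6 CFU/ml, Mueller-Hinton broth) and ended by 1:1,000 dilution. Cultures were then split and given 0.2, 0.3 or 0.4× MIC, with one tube left without drug. Viable counts were taken before exposure, after dilution, then every 2 h until McFarland no. 1 turbidity. Two separate experiments, each with a new inoculum.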

[16] = test system: Staphylococcus aureus; assay: Antimicrobial activity against vancomycin-susceptible-, methicillin-resistant Staphylococcus aureus ATCC 33591 assessed as time required to induce sub-MIC effect at 0.3 times MIC exposed for 2 hrs by plate counting method; method in brief: as §3
[17] = test system: Staphylococcus aureus; assay: Antimicrobial activity against heterogenous vancomycin-intermediate-, methicillin-resistant Staphylococcus aureus 873 assessed as time required to induce post antibiotic sub-MIC effect at 0.2 times MIC pre-exposed to Telavancin […] by plate counting method; method in brief: as §6
[18] = test system: Enterococcus faecalis; assay: Antimicrobial activity against Enterococcus faecalis ATCC 29212 assessed as time required to induce post antibiotic sub-MIC effect at 0.4 times MIC […] by plate counting method; method in brief: as §4
[19] = test system: Staphylococcus aureus; assay: Antimicrobial activity against vancomycin-susceptible-, methicillin-resistant Staphylococcus aureus 1306 assessed as post-antibiotic effect at 10 times MIC pre-exposed to Telavancin for 1 hr by plate counting method; method in brief: as §1
[20] = test system: Staphylococcus aureus; assay: Antimicrobial activity against vancomycin-susceptible-, methicillin-resistant Staphylococcus aureus ATCC 33591 by microdilution method
[21] = test system: Staphylococcus aureus; assay: Antimicrobial activity against vancomycin-susceptible-, methicillin-resistant Staphylococcus aureus 1130 assessed as time required to induce post antibiotic sub-MIC effect at 0.2 times MIC pre-exposed to Telavancin for […] by plate counting method; method in brief: as §5
[22] = test system: Enterococcus faecalis; assay: Antimicrobial activity against Enterococcus faecalis ATCC 29212 assessed as time required to induce post antibiotic sub-MIC effect at 0.3 times MIC […] by plate counting method; method in brief: as §4

Structure (SMILES): CCCCCCCCCCNCCN[C@@]1(C)C[C@H](O[C@H]2[C@H](Oc3c4cc5cc3Oc3ccc(cc3Cl)[C@@H](O)[C@@H](NC(=O)[C@@H](CC(C)C)NC)C(=O)N[C@@H](CC(N)=O)C(=O)N[C@H]5C(=O)N[C@H]3C(=O)N[C@H](C(=O)N[C@H](C(=O)O)c5cc(O)c(CNCP(=O)(O)O)c(O)c5-c5cc3ccc5O)[C@H](O)c3ccc(c(Cl)c3)O4)O[C@H](CO)[C@@H](O)[C@@H]2O)O[C@@H](C)[C@H]1O [TELAVANCIN]
- PAE [1]: 1.3 h
- PAE [2]: 0.8 h
- PAE [3]: 1.5 h
- PAE [4]: 0 h
- PAE [5]: 3.6 h
- PAE [6]: 0.8 h
- PAE [7]: 9.6 h
- PAE [8]: > 10 h
- PAE [9]: > 10.7 h
- PAE [10]: 1 h
- MIC [11]: 0.12 µg/mL (≈ 0.0684 µM)
- PAE [12]: 2.6 h
- PAE [13]: 0.3 h
- MIC [14]: 0.06 µg/mL (≈ 0.0342 µM)
- PAE [15]: > 10.3 h
- PAE [16]: 1.4 h
- PAE [17]: 3.6 h
- PAE [18]: > 10.7 h
- PAE [19]: 1.8 h
- MIC [20]: 0.25 µg/mL (≈ 0.142 µM)
- PAE [21]: 5.4 h
- PAE [22]: > 10.7 h
